Data published in ChEMBL document CHEMBL4325893, “Synthesis and antibacterial profiles of targeted triclosan derivatives” (2019).
Converted amounts (≈) assume the structure as drawn.

How the values were obtained:
Salmonella typhimurium = test: Antibacterial activity against Salmonella enterica subspecies enterica serotype typhimurium ATCC 14028 after 18 hrs; format: functional, Salmonella enterica subsp. enterica serovar Typhimurium; conditions: ATCC 14028, 18 h
Summary of the method: (§1)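 Broth microdilution in Nutrient Broth No. 2; stocks in ethanol diluted to 0.01–128 µg/ml (triclosan) or 0.25–256 µg/ml (glycosides). Overnight 37 °C NB2 cultures diluted 1 in 10^4 in saline and added to the dilutions. Incubation at 37 °C with agitation, OD read every 15 min; MIC is the lowest concentration preventing any OD rise after 18 h.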

[1] = Antibacterial activity against Salmonella enterica subspecies enterica serotype Dublin OCC 627 after 18 hrs; format: functional, Salmonella enterica subsp. enterica serovar Dublin; conditions: OCC 627, 18 h; summary of the method: as §1
Bacillus cereus = test: Antibacterial activity against Bacillus cereus ATCC 14579 after 18 hrs; format: functional; conditions: ATCC 14579, 18 h; summary of the method: as §1
Escherichia coli [2] = test: Antibacterial activity against Escherichia coli ATCC 11775 after 18 hrs; format: functional; summary of the method: as §1
Streptococcus agalactiae = test: Antibacterial activity against Streptococcus agalactiae OCC 182 after 18 hrs; format: functional; conditions: OCC 182, 18 h
Summary of the method: (§2)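 Broth microdilution in Nutrient Broth No. 2. Ethanol stocks were diluted in broth to 0.01–128 µg/ml for triclosan and 0.25–256 µg/ml for glycosides. Overnight 37°C NB2 cultures were diluted 1 in 10^4 in saline and added to the wells. Plates were incubated at 37°C with OD read every 15 min after agitation. MIC was the lowest concentration giving no OD increase at 18 h.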

Klebsiella aerogenes = test: Antibacterial activity against Enterobacter aerogenes ATCC 13048 after 18 hrs; format: functional; conditions: ATCC 13048, 18 h; summary of the method: as §1
Staphylococcus aureus [3] = test: Antibacterial activity against Staphylococcus aureus ATCC 6538P after 18 hrs; format: functional; summary of the method: as §1
[4] = system: Staphylococcus epidermidis; test: Antibacterial activity against Staphylococcus epidermidis 155 after 18 hrs; format: functional; conditions: Staphylococcus epidermidis, 155, 18 h; summary of the method: as §1
[5] = Antibacterial activity against Enterobacter cloacae ATCC 13047 after 18 hrs; format: functional, Enterobacter cloacae subsp. cloacae; conditions: ATCC 13047, 18 h; summary of the method: as §1
Bacillus subtilis = test: Antibacterial activity against Bacillus subtilis NCTC 10073 after 18 hrs; format: functional; conditions: NCTC 10073, 18 h; summary of the method: as §1
[6] = Antibacterial activity against Salmonella enterica subspecies enterica serotype Virchow NCTC 5742 after 18 hrs; format: functional, Salmonella enterica subsp. enterica serovar Virchow; conditions: NCTC 5742, 18 h; summary of the method: as §1
[7] = Antibacterial activity against Salmonella enterica subspecies enterica serotype Nottingham NCTC 7832 after 18 hrs; format: functional, Salmonella enterica subsp. enterica serovar Nottingham; conditions: NCTC 7832, 18 h; summary of the method: as §1
Staphylococcus aureus [8] = test: Antibacterial activity against Staphylococcus aureus ATCC 29213 after 18 hrs; format: functional; conditions: ATCC 29213, 18 h; summary of the method: as §1
Aeromonas hydrophila = test: Antibacterial activity against Aeromonas hydrophila OCC 778 after 18 hrs; format: functional; conditions: OCC 778, 18 h; summary of the method: as §1
Citrobacter freundii = test: Antibacterial activity against Citrobacter freundii OCC 851 after 18 hrs; format: functional; conditions: OCC 851, 18 h; summary of the method: as §1
Escherichia coli [9] = test: Antibacterial activity against Escherichia coli NCTC 13216 after 18 hrs; format: functional; conditions: NCTC 13216, 18 h; summary of the method: as §1
Staphylococcus aureus [10] = test: Antibacterial activity against Staphylococcus aureus ATCC 9144 after 18 hrs; format: functional; conditions: ATCC 9144, 18 h; summary of the method: as §1
Streptococcus pneumoniae [11] = test: Antibacterial activity against Streptococcus pneumoniae 6305 after 18 hrs; format: functional; conditions: Streptococcus pneumoniae, 6305, 18 h; summary of the method: as §2
Enterococcus faecalis = test: Antibacterial activity against Enterococcus faecalis ATCC 33186 after 18 hrs; format: functional; conditions: ATCC 33186, 18 h; summary of the method: as §1
Enterococcus faecium = test: Antibacterial activity against Enterococcus faecium ATCC 19434 after 18 hrs; format: functional; conditions: ATCC 19434, 18 h; summary of the method: as §1
[12] = Antibacterial activity against Salmonella enterica subspecies enterica serotype Arizonae OCC 706 after 18 hrs; format: functional, Salmonella enterica subsp. enterica serovar Arizonae; conditions: OCC 706, 18 h; summary of the method: as §1
Klebsiella pneumoniae = test: Antibacterial activity against Klebsiella pneumoniae ATCC 10031 after 18 hrs; format: functional; conditions: ATCC 10031, 18 h; summary of the method: as §1
[13] = Antibacterial activity against Salmonella enterica subspecies enterica serotype Poona NCTC 4840 after 18 hrs; format: functional, Salmonella enterica subsp. enterica serovar Poona; conditions: NCTC 4840, 18 h; summary of the method: as §1
Staphylococcus aureus [14] = test: Antibacterial activity against Staphylococcus aureus ATCC 25923 after 18 hrs; format: functional; conditions: ATCC 25923, 18 h; summary of the method: as §1
Pseudomonas aeruginosa = test: Antibacterial activity against Pseudomonas aeruginosa ATCC 27853 after 18 hrs; format: functional; conditions: ATCC 27853, 18 h; summary of the method: as §1
[15] = system: Salmonella enterica subsp. enterica serovar Abony; test: Antibacterial activity against Salmonella enterica subspecies enterica serotype Abony NCTC 6017 after 18 hrs; format: functional; conditions: NCTC 6017, 18 h; summary of the method: as §1
Staphylococcus aureus [16] = test: Antibacterial activity against Staphylococcus aureus OCC 104 after 18 hrs; format: functional; conditions: OCC 104, 18 h; summary of the method: as §1
Streptococcus pneumoniae [17] = test: Antibacterial activity against Streptococcus pneumoniae ATCC 49619 after 18 hrs; format: functional; conditions: ATCC 49619, 18 h; summary of the method: as §2

- MIC (Salmonella typhimurium): 16 to 64 µg/mL (≈ 35.4 to 142 µM)
- MIC [1]: 16 to 64 µg/mL (≈ 35.4 to 142 µM)
- MIC (Bacillus cereus): 256 µg/mL (≈ 567 µM)
- MIC (Escherichia coli [2]): 4 to 64 µg/mL (≈ 8.86 to 142 µM)
- MIC (Streptococcus agalactiae): 128 µg/mL (≈ 283 µM)
- MIC (Klebsiella aerogenes): 32 µg/mL (≈ 70.8 µM)
- MIC (Staphylococcus aureus [3]): 2 to 8 µg/mL (≈ 4.43 to 17.7 µM)
- MIC [4]: 4 to 8 µg/mL (≈ 8.86 to 17.7 µM)
- MIC [5]: 8 µg/mL (≈ 17.7 µM)
- MIC (Bacillus subtilis): 128 µg/mL (≈ 283 µM)
- MIC [6]: 16 to 64 µg/mL (≈ 35.4 to 142 µM)
- MIC [7]: 16 to 64 µg/mL (≈ 35.4 to 142 µM)
- MIC (Staphylococcus aureus [8]): 2 to 8 µg/mL (≈ 4.43 to 17.7 µM)
- MIC (Aeromonas hydrophila): > 256 µg/mL
- MIC (Citrobacter freundii): 64 µg/mL (≈ 142 µM)
- MIC (Escherichia coli [9]): 4 to 64 µg/mL (≈ 8.86 to 142 µM)
- MIC (Staphylococcus aureus [10]): 2 to 8 µg/mL (≈ 4.43 to 17.7 µM)
- MIC (Streptococcus pneumoniae [11]): 64 µg/mL (≈ 142 µM)
- MIC (Enterococcus faecalis): 256 µg/mL (≈ 567 µM)
- MIC (Enterococcus faecium): 256 µg/mL (≈ 567 µM)
- MIC [12]: 16 to 64 µg/mL (≈ 35.4 to 142 µM)
- MIC (Klebsiella pneumoniae): 4 µg/mL (≈ 8.86 µM)
- MIC [13]: 16 to 64 µg/mL (≈ 35.4 to 142 µM)
- MIC (Staphylococcus aureus [14]): 2 to 8 µg/mL (≈ 4.43 to 17.7 µM)
- MIC (Pseudomonas aeruginosa): > 256 µg/mL
- MIC [15]: 16 to 64 µg/mL (≈ 35.4 to 142 µM)
- MIC (Staphylococcus aureus [16]): 2 to 8 µg/mL (≈ 4.43 to 17.7 µM)
- MIC (Streptococcus pneumoniae [17]): 64 µg/mL (≈ 142 µM)
Compound: OC[C@H]1O[C@H](Oc2cc(Cl)ccc2Oc2ccc(Cl)cc2Cl)[C@@H](O)[C@@H](O)[C@@H]1O
